In ChEMBL document CHEMBL4613270, “Structure-Activity Relationship Study Enables the Discovery of a Novel Berberine Analogue as the RXRα Activator to Inhibit Colon Cancer” (J Med Chem, 2020):
pIC50: −log10 of the molar value. Calls of active or inactive are those of the source. The rule behind the calls is not given here.

Tests used:
[1] = target: T1, Retinoic acid receptor RXR-alpha (Homo sapiens) (UniProt P19793); assay: In-vivo activation of RXRalpha in BALB/c mouse xenografted with human KM12C cells assessed as reduction in Cdc2 mRNA expression at 100 mg/kg, ig dosed daily for 15 days by real-time PCR analysis; type: functional, organism-based
T1 sequence (whole entry): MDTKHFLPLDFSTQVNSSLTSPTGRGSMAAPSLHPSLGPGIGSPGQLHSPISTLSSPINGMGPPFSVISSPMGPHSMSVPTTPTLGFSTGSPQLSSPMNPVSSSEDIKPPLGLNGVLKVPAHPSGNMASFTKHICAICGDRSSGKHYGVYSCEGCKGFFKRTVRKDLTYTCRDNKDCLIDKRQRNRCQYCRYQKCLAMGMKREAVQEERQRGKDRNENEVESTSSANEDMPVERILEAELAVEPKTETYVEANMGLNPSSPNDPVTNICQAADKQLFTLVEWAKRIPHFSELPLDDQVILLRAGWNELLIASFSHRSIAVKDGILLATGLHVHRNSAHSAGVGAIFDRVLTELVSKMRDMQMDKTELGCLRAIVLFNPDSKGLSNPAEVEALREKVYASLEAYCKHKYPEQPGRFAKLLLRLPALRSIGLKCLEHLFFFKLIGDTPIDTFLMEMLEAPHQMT
Summary of the method: (§1)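 KM12C cells (1×10^6 per mouse in 100 μL HBSS) injected subcutaneously into both flanks of nude mice; after seven days, randomized to three groups, dosed intragastrically once daily for 15 days with vehicle (CMC-Na) or 100 mg/kg compound; mice euthanized and tumors removed for analysis.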

[2] = target: T1, Retinoic acid receptor RXR-alpha (Homo sapiens); assay: Activation of RXRalpha in human SW620 cells assessed as increase in p21 (WAF1/CIP1) protein expression at 40 to 80 uM incubated for 15 hrs by Western blot analysis; type: cell-based; settings: SW-620
[3] = target: T1, Retinoic acid receptor RXR-alpha (Homo sapiens); assay: In-vivo activation of RXRalpha in BALB/c mouse xenografted with human KM12C cells assessed as increase in p21 (WAF1/CIP1) mRNA expression at 100 mg/kg, ig dosed daily for 15 days by real-time PCR analysis; type: functional, organism-based
[4] = target: T1, Retinoic acid receptor RXR-alpha (Homo sapiens); assay: Activation of RXRalpha (unknown origin) expressed in human KM12C cells co-expressing beta-catenin assessed as induction of RXRalpha interaction with beta-catenin at 25 to 50 uM incubated for 15 hrs by mammalian two-hybrid assay; type: cell-based
Summary of the method: (§2)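 Mammalian two-hybrid: cells co-transfected by lipofection with pBIND-β-catenin/S33Y plus pACT-RXRα (RXRα–β-catenin) or pACT-c-Cbl (β-catenin–c-Cbl); 20 h after transfection, compound added for 15 h; cells lysed in passive lysis buffer, 4 °C, 1 h; firefly and Renilla luciferase read by dual-luciferase kit.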

[5] = Toxicity in BALB/c mouse xenografted with human KM12C cells assessed as effect on biochemical parameter by measuring ALT level at 100 mg/kg, ig dosed daily for 15 days by automatic chemistry analyzer based analysis (reference value: 24.18 +/- 0.77 U/L); type: organism-based; settings: in vivo, po, 360 h
[6] = target: T1, Retinoic acid receptor RXR-alpha (Homo sapiens); assay: Activation of RXRalpha (unknown origin) expressed in human SW620 cells co-expressing beta-catenin and c-Cbl assessed as induction of beta-caten interaction with c-Cbl at 40 to 80 uM incubated for 15 hrs by mammalian two-hybrid assay; type: cell-based; settings: SW-620; summary of the method: as §2
[7] = target: T1, Retinoic acid receptor RXR-alpha (Homo sapiens); assay: In-vivo activation of RXRalpha in BALB/c mouse xenografted with human KM12C cells assessed as induction of beta-catenin protein degradation at 100 mg/kg, ig dosed daily for 15 days by Western blot analysis; type: functional, organism-based
[8] = target: T1, Retinoic acid receptor RXR-alpha (Homo sapiens); assay: Activation of RXRalpha in human SW620 cells assessed as inhibition of Wnt/beta-catenin-dependent transcriptional activity at 40 to 80 uM incubated for 15 hrs by TOP/FOP luciferase assay; type: cell-based; settings: SW-620
Summary of the method: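 TOP/FOP reporter: cells co-transfected by lipofection with pRL-TK plus TOPflash or FOPflash; compound added 20 h after transfection for 15 h; passive lysis at 4 °C, 1 h; firefly and Renilla luciferase measured by dual-luciferase assay.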

[9] = target: T1, Retinoic acid receptor RXR-alpha (Homo sapiens); assay: Activation of RXRalpha (unknown origin) expressed in human SW620 cells co-expressing beta-catenin assessed as induction of RXRalpha interaction with beta-catenin at 40 to 80 uM incubated for 15 hrs by mammalian two-hybrid assay; type: cell-based; settings: SW-620; summary of the method: as §2
[10] = Bioavailability in Sprague-Dawley rat at 100 mg/kg, ig measured after 0.083 to 36 hrs by LC-MS/MS analysis; type: ADME, organism-based; settings: in vivo, po
Summary of the method: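 SD rats (200 ± 20 g) randomized to three groups; single intragastric dose of 100 mg/kg or vehicle (0.5% CMC-Na). Tail-vein blood (0.5 mL) drawn at 0.083, 0.25, 0.5, 1, 2, 4, 8, 12, 24 and 36 h. Plasma separated by centrifugation at 2000 rpm for 10 min, frozen at -80 °C, then quantified by LC-MS/MS.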

[11] = system: HCT-116; assay: Inhibition of cell proliferation of human HCT116 cells incubated for 15 hrs by MTT assay; type: functional, cell-based; settings: HCT-116, 15 h
Summary of the method: (§3)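 Cells plated at 1×10⁴ per well, incubated overnight at 37 °C, then exposed to a concentration series for 15 h. MTT (5 mg/mL stock) added for 4 h at 37 °C. Formazan dissolved in DMSO and absorbance read at 570 nm. IC50 derived from the dose-response curve.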

[12] = target: T1, Retinoic acid receptor RXR-alpha (Homo sapiens); assay: In-vivo activation of RXRalpha in BALB/c mouse xenografted with human KM12C cells assessed as reduction in c-Myc protein expression at 100 mg/kg, ig dosed daily for 15 days by immunohistochemistry analysis; type: functional, organism-based; summary of the method: as §1
[13] = system: SW-620; assay: Inhibition of cell proliferation of human SW620 cells incubated for 15 hrs by MTT assay; type: functional, cell-based; settings: SW-620, 15 h; summary of the method: as §3
[14] = system: KM12C; assay: Inhibition of cell proliferation of human KM12C cells incubated for 15 hrs by MTT assay; type: functional, cell-based; summary of the method: as §3
[15] = target: T1, Retinoic acid receptor RXR-alpha (Homo sapiens); assay: Activation of RXRalpha (unknown origin) expressed in human HCT116 cells co-expressing beta-catenin and c-Cbl assessed as induction of beta-caten interaction with c-Cbl at 30 to 60 uM incubated for 15 hrs by mammalian two-hybrid assay; type: cell-based; settings: HCT-116; summary of the method: as §2
[16] = target: T1, Retinoic acid receptor RXR-alpha (Homo sapiens); assay: Activation of RXRalpha in human KM12C cells assessed as reduction in Cdc2 protein expression at 25 to 50 uM incubated for 15 hrs by Western blot analysis; type: cell-based
[17] = Toxicity in BALB/c mouse xenografted with human KM12C cells assessed as effect on biochemical parameter by measuring AST level at 100 mg/kg, ig dosed daily for 15 days by automatic chemistry analyzer based analysis (reference value: 157.15 +/- 8.41 U/L); type: organism-based; settings: in vivo, po, 360 h
[18] = target: T1, Retinoic acid receptor RXR-alpha (Homo sapiens); assay: Activation of RXRalpha in human KM12C cells assessed as […] crease in p21 (WAF1/CIP1) mRNA expression at 25 to 50 uM incubated for 15 hrs by real-time PCR analysis; type: cell-based
[19] = target: T1, Retinoic acid receptor RXR-alpha (Homo sapiens); assay: Activation of RXRalpha in human SW620 cells assessed as induction of beta-catenin protein degradation at 40 to 80 uM incubated for 15 hrs by Western blot analysis; type: cell-based; settings: SW-620
[20] = target: T1, Retinoic acid receptor RXR-alpha (Homo sapiens); assay: Activation of RXRalpha in human HCT116 cells assessed as increase in p21 (WAF1/CIP1) protein expression at 30 to 60 uM incubated for 15 hrs by Western blot analysis; type: cell-based; settings: HCT-116

SMILES	Activity [1]	Activity [2]	Activity [3]	Activity [4]	Activity [5] [U/L]	Activity [6]	Activity [7]	Activity [8]	Activity [9]	bioavailability [10] [%]	pIC50 [11]	Activity [12]	pIC50 [13]	pIC50 [14]	Activity [15]	Activity [16]	Activity [17] [U/L]	Activity [18]	Activity [19]	Activity [20]
COc1ccc2c(c1)CC[n+]1cc3c(OC)cccc3cc1-2.[Cl-]	Active	Active	Active	Active	27.2	Active	Active	Active	Active	14.2	4.57	Active	4.44	4.51	Active	Active	158.36	Active	Active	Active
COc1ccc2cc3[n+](cc2c1OC)CCc1cc2c(cc1-3)OCO2.[Cl-] [BERBERINE CHLORIDE]	Active	Active	Active	Active	27.9	Active	Active	Active	Active	0.544	4.08	Active	3.90	4.12	Active	Active	177.86	Active	Active	Active
